From ChEMBL document CHEMBL3758106, “Antitumor Activity of Americanin A Isolated from the Seeds of Phytolacca americana by Regulating the ATM/ATR Signaling Pathway and the Skp2-p27 Axis in Human Colon Cancer Cells” (J Nat Prod, 2015)
Active and inactive are the calls of the source. The rule behind the calls is not given here.

Columns and labels:
[1] = system: HCT-116; experiment: Induction of cell cycle arrest in human HCT116 cells assessed as accumulation at G2/M phase at 15 uM after 24 hrs by propidium iodide staining-based flow cytometric analysis in presence of RNase A (reference value: 20.6%); type: functional
[2] = system: HCT-116; experiment: Induction of apoptosis in human HCT116 cells assessed as cleaved caspase 8 level at 30 uM up to 24 hrs by Western blot analysis in presence of NAC; type: functional, cell-based
[3] = system: HCT-116; experiment: Induction of apoptosis in human HCT116 cells assessed as viable cells at 15 uM after 48 hrs by annexin V-FITC/propidium iodide staining-based flow cytometric analysis (reference value: 91.2%); type: functional; conditions: HCT-116, 48 h, read-out: Activity
[4] = system: HCT-116; experiment: Induction of reactive oxygen species in human HCT116 cells at 30 uM after 48 hrs by DCFH-DA staining-based flow cytometric analysis (reference value: 5.1%); type: functional
In short: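 HCT116 cells seeded overnight, then exposed to test compounds, alone or with NAC, for 48 h in complete medium. Loaded with 20 μM DCFH-DA for 30 min; intracellular ROS in 20 000 cells per group read by flow cytometry as histograms.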

[5] = system: HCT-116; experiment: Induction of cell cycle arrest in human HCT116 cells assessed as accumulation at S phase at 15 uM after 24 hrs by propidium iodide staining-based flow cytometric analysis in presence of RNase A (reference value: 13.4%); type: functional
[6] = Antiproliferative activity against human HCT15 cells after 24 to 72 hrs by SRB assay; type: functional, cell-based; conditions: HCT-15
In short: (§1)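 Cells grown in 96-well plates (RPMI 1640; MRC-5 in MEM, 10% FBS, antibiotics) with compound […]; fixed in 10% TCA 30 min at 4 °C, stained 0.4% SRB in 1% acetic acid 1 h, dye dissolved in 10 mM Tris pH 10.0, A515 read; viability as % of solvent control, IC50 by nonlinear regression; mean of three independent experiments.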

[7] = system: RKO; experiment: Antiproliferative activity against human RKO cells after 24 to 72 hrs by SRB assay; type: functional, cell-based; in short: as §1
[8] = system: HCT-116; experiment: Induction of morphological change in human HCT116 cells assessed as loss of contact with surface of culture dish at 30 uM after 24 to 48 hrs by phase contrast microscopic analysis; type: functional, cell-based
In short: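 HCT116 cells incubated with compound for 24 h, then viewed and photographed under phase-contrast microscopy; also examined at 48 h.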

[9] = Decrease in Skp1 expression in human HCT116 cells at 7.5 to 30 uM after 24 hrs by western blot analysis; type: functional, cell-based; conditions: HCT-116
In short: (§2)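 HCT116 cells exposed 24 h in complete medium; lysed in RIPA buffer (pH 8.0), protein by BCA, equal loads run on 8–13% SDS-PAGE, PVDF transfer, blocked in 5% BSA/TBST, primary antibodies overnight at 4 °C, HRP secondaries 2 h RT, ECL detection; β-actin as loading control.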

[10] = Upregulation of phosphorylated ATM expression in human HCT116 cells at 1 hr by Western blot analysis; type: functional, cell-based; conditions: HCT-116
[11] = system: Mus musculus; experiment: Toxicity in nude mouse assessed as change in body weight at 5 to 10 mg/kg, ip administered 3 times per week measured on day 41; type: organism-based; conditions: in vivo
In short: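 Nude mice implanted s.c. in the flank with 2 × 10^6 HCT116 cells. Once tumors reached about 120 mm3, mice were randomized, six per group, to vehicle or compound at 5 or 10 mg/kg ip (200 μL) three times weekly; irinotecan 10 mg/kg ip once weekly as reference. Body weight recorded twice weekly to assess toxicity; study ended day 41.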

[12] = Decrease in SCF E3 expression in human HCT116 cells at 7.5 to 30 uM after 24 hrs by western blot analysis; type: functional, cell-based; conditions: HCT-116; in short: as §2
[13] = system: HCT-116; experiment: Induction of apoptosis in human HCT116 cells assessed as viable cells at 30 uM after 48 hrs by annexin V-FITC/propidium iodide staining-based flow cytometric analysis (reference value: 91.2%); type: functional; conditions: HCT-116, 48 h, read-out: Activity
[14] = system: MRC5; experiment: Cytotoxicity against human MRC5 cells after 24 to 72 hrs by SRB assay; type: cell-based; in short: as §1
[15] = system: Mus musculus; experiment: Downregulation of Ki-67 in human HCT116 cells xenografted in nude mouse at 5 to 10 mg/kg, ip administered 3 times per week measured on day 41 by […]; type: functional, organism-based; conditions: HCT-116
In short: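 Formalin-fixed, paraffin-embedded xenograft sections (mice dosed ip three times weekly) probed with antibodies, detected by LSAB/HRP, counterstained with H&E, imaged by inverted phase-contrast microscopy.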

Q: For `O=C/C=C/c1ccc2c(c1)O[C@@H](CO)[C@H](c1ccc(O)c(O)c1)O2` [AMERICANIN A], which Activity [1] is on record?
A: 31.8%

Q: What about the Activity [2] of the same molecule?
A: inactive

Q: And the viability at 15 µM [3]?
A: 76.3%

Q: And the Activity [4]?
A: 47.4%

Q: What about the Activity [5] of the same molecule?
A: 17.9%

Q: What about the IC50 [6] of the same molecule?
A: 12.5 µM

Q: And the IC50 [7]?
A: 24.4 µM

Q: And the Activity [8]?
A: Active

Q: What about the Activity [9] of the same molecule?
A: Active

Q: And the Activity [10]?
A: Dose-dependent effect

Q: And the Activity [11]?
A: Non-toxic

Q: And the Activity [12]?
A: Active

Q: What about the viability at 30 µM [13] of the same molecule?
A: 30.6%

Q: What about the IC50 [14] of the same molecule?
A: > 100 µM

Q: What about the Activity [15] of the same molecule?
A: Active
